Active and inactive are the calls of the source. No cut-off for these calls is given here.
Legend:
[1] = tested on: Trypanosoma brucei rhodesiense; assay: Trypanocidal activity against bloodstream form of Trypanosoma brucei rhodesiense STIB900 infected in NMRI mouse assessed as mean survival days at 25 mg/kg, po qd administered for 4 days; format: functional
In short: (§1)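 Mice infected with T. b. rhodesiense STIB900 (acute model) dosed once daily for 4 consecutive days, ip (diamidines) or oral (prodrugs). Cure means survival to 60 days post infection without parasitemia relapse. Mean survival days post infection are averaged over all mice, with cured mice counted as >60 days.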

[2] = tested on: Trypanosoma brucei rhodesiense; assay: Trypanocidal activity against bloodstream form of Trypanosoma brucei rhodesiense STIB900 infected in NMRI mouse assessed as decrease in parasitemia at 25 mg/kg, po qd administered for 4 days measured once per week until 60 days by microscopic analysis; format: functional, organism-based; set-up: dose 25 mg/kg
In short: (§2)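 Mice infected with T. b. rhodesiense STIB900 received one dose daily for 4 consecutive days, 4 mice per group. Diamidines were given intraperitoneally and prodrugs orally. The primary endpoint was cures per group: a mouse counted as cured if it survived 60 days post-infection without parasitemia relapse.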

[3] = tested on: Trypanosoma brucei rhodesiense; assay: Trypanocidal activity against bloodstream form of Trypanosoma brucei rhodesiense STIB900 infected in NMRI mouse assessed as mean survival days at 5 mg/kg, ip qd administered for 4 days; format: functional; conditions: route intraperitoneal; in short: as §1
[4] = tested on: Trypanosoma brucei rhodesiense; assay: Trypanocidal activity against bloodstream form of Trypanosoma brucei rhodesiense STIB900 infected in NMRI mouse assessed as decrease in parasitemia at 5 mg/kg, ip qd administered for 4 days measured once per week until 60 days by microscopic analysis; format: functional, organism-based; set-up: dose 5 mg/kg; in short: as §2
[5] = Selectivity index, ratio of IC50 for rat L6 cells to IC50 for chloroquine/pyrimethamine-resistant Plasmodium falciparum K1 infected in human red blood cells; format: toxicity, cell-based; conditions: read-out: Ratio IC50
In short: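 Ratio of IC50 in L6 rat myoblast cytotoxicity assay to IC50 against P. falciparum K1; each IC50 is the mean of two independent assays.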

[6] = Selectivity index, ratio of IC50 for rat L6 cells to IC50 for Trypanosoma brucei rhodesiense STIB900; format: toxicity, cell-based; conditions: read-out: Ratio IC50
In short: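 Ratio of IC50 in L6 rat myoblast cytotoxicity assay to IC50 against T. b. rhodesiense STIB900; each IC50 is the mean of two independent assays.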

L6 = assay: Cytotoxicity against rat L6 cells assessed as cell viability after 70 hrs by Alamar blue assay; format: cell-based; conditions: L6, 70 h
[7] = tested on: Trypanosoma brucei rhodesiense; assay: Antitrypanosomal activity against Trypanosoma brucei rhodesiense STIB900 assessed as growth inhibition after 70 hrs by Alamar blue assay; format: functional, organism-based; conditions: STIB900, 70 h
Plasmodium falciparum = assay: Antiplasmodial activity against chloroquine/pyrimethamine-resistant Plasmodium falciparum K1 infected in human red blood cells assessed as [3H]-hypoxanthine incorporation incubated for 48 hrs prior to [3H]-hypoxanthine addition measured after 24 hrs by liquid scintillation counting analysis; format: functional, organism-based

COc1ccc(/C(N)=N/O)cc1-c1cc(-c2ccc(/C(N)=N/O)cc2)on1.Cl.Cl
MSD [1]: 18.25 days | Activity [2]: inactive

Cl.Cl.Cl.N=C(N)c1ccc(-c2cc(-c3ccc(C(=N)N)cc3Cl)no2)cc1
MSD [3]: 28 days | Activity [4]: inactive

Cl.Cl.N/C(=N\O)c1cccc(-c2cc(-c3cccc(/C(N)=N/O)c3)on2)c1
MSD [1]: 7.5 days | Activity [2]: inactive

COc1cc(/C(N)=N/O)ccc1-c1cc(-c2ccc(/C(N)=N/O)cc2OC)on1.Cl.Cl
MSD [1]: 12 days | Activity [2]: inactive

CO/N=C(\N)c1ccc(-c2cc(-c3cc(/C(N)=N/OC)ccc3[N+](=O)[O-])no2)cc1.Cl.Cl
MSD [1]: 13.5 days | Activity [2]: inactive

CO/N=C(\N)c1ccc(-c2cc(-c3ccc(/C(N)=N/OC)cc3OC)no2)cc1.Cl.Cl
MSD [1]: 27 days | Activity [2]: inactive

Cl.Cl.N=C(N)c1ccc(-c2cc(-c3ccc(C(=N)N)cc3[N+](=O)[O-])no2)cc1
MSD [3]: >51.25 days

N=C(N)c1cncc(-c2cc(-c3cncc(C(=N)N)c3)on2)c1
selectivity ratio [5]: > 1250 | selectivity ratio [6]: > 29 | IC50 (L6): > 180 µM | IC50 [7]: 6120 nM | IC50 (Plasmodium falciparum): 144 nM

COc1cc(/C(N)=N/O)ccc1-c1cc(-c2cccc(/C(N)=N/O)c2)on1.Cl.Cl
MSD [1]: 17.5 days | Activity [2]: inactive

Cl.Cl.Cl.N=C(N)c1cccc(-c2cc(-c3ccc(C(=N)N)cc3Cl)no2)c1
MSD [3]: 24 days | Activity [4]: inactive

N=C(N)c1cncc(-c2cc(-c3cccc(C(=N)N)c3)on2)c1
selectivity ratio [5]: > 10000 | selectivity ratio [6]: > 309 | IC50 (L6): > 180 µM | IC50 [7]: 583 nM | IC50 (Plasmodium falciparum): 18 nM

Cl.Cl.N=C(N)c1cccc(-c2cc(-c3ccc(C(=N)N)nc3)no2)c1
MSD [3]: >60 days | Activity [4]: Active | selectivity ratio [5]: 3800 | selectivity ratio [6]: 1120 | IC50 (L6): 2.08 µM | IC50 [7]: 1.8 nM | IC50 (Plasmodium falciparum): 0.5 nM

Cl.Cl.N=C(N)c1ccc(-c2cc(-c3cccc(C(=N)N)c3)no2)nc1
MSD [3]: >38.75 days | Activity [4]: inactive | selectivity ratio [5]: 27800 | selectivity ratio [6]: 15900 | IC50 (L6): 115 µM | IC50 [7]: 7.2 nM | IC50 (Plasmodium falciparum): 4.1 nM

Cl.Cl.Cl.N/C(=N\O)c1ccc(-c2cc(-c3ccc(/C(N)=N/O)cc3Cl)on2)cc1
MSD [1]: >36.5 days | Activity [2]: inactive

COc1cc(C(=N)N)ccc1-c1cc(-c2cc(C(=N)N)ccc2OC)on1.Cl.Cl
MSD [3]: >60 days | Activity [4]: Active

Cl.Cl.Cl.N=C(N)c1ccc(-c2cc(-c3ccc(C(=N)N)cc3Cl)on2)cc1
MSD [3]: >31 days | Activity [4]: inactive

CO/N=C(\N)c1ccc(-c2cc(-c3ccc(/C(N)=N/OC)cc3OC)on2)cc1.Cl.Cl
MSD [1]: 15.75 days | Activity [2]: inactive

CO/N=C(\N)c1ccc(-c2cc(-c3cccc(/C(N)=N/OC)c3)no2)cc1.Cl.Cl
MSD [1]: 8 days | Activity [2]: inactive

Cl.Cl.Cl.N=C(N)c1cccc(-c2cc(-c3cc(C(=N)N)ccc3Cl)on2)c1
MSD [3]: 25 days | Activity [4]: inactive

COc1cc(/C(N)=N/O)ccc1-c1cc(-c2cccc(/C(N)=N/O)c2)no1.Cl.Cl
MSD [1]: 8 days | Activity [2]: inactive

CO/N=C(\N)c1ccc(-c2cc(-c3ccc(/C(N)=N/OC)cc3Cl)on2)cc1.Cl.Cl.Cl
MSD [1]: 39 days | Activity [2]: inactive

Cl.Cl.N=C(N)c1ccc(-c2cc(-c3ccc(C(=N)N)cn3)on2)cc1
MSD [3]: >44 days | selectivity ratio [5]: 3750 | selectivity ratio [6]: 2970 | IC50 (L6): 35.9 µM | IC50 [7]: 12.1 nM | IC50 (Plasmodium falciparum): 9.6 nM

N=C(N)c1cccc(-c2cc(-c3cc(C(=N)N)ccn3)on2)c1
selectivity ratio [5]: > 7230 | selectivity ratio [6]: > 986 | IC50 (L6): > 180 µM | IC50 [7]: 183 nM | IC50 (Plasmodium falciparum): 24.9 nM

Cl.Cl.N=C(N)c1ccc(-c2cc(-c3ccc(C(=N)N)cc3)on2)cc1
MSD [3]: >60 days

Cl.Cl.N=C(N)c1ccc(-c2cc(-c3ccc(C(=N)N)cn3)no2)cc1
MSD [3]: >52.75 days | selectivity ratio [5]: 2770 | selectivity ratio [6]: 915 | IC50 (L6): 46.2 µM | IC50 [7]: 50.5 nM | IC50 (Plasmodium falciparum): 16.7 nM

Nc1nc(N)nc(Nc2ccc([As]3SCC(CO)S3)cc2)n1 (centres undefined)
Activity [4]: Active

COc1cc(/C(N)=N/O)ccc1-c1cc(-c2ccc(/C(N)=N/O)cc2)on1.Cl.Cl
MSD [1]: >42 days

Cl.Cl.N=C(N)c1cccc(-c2cc(-c3cncc(C(=N)N)c3)on2)c1
MSD [3]: 21.75 days | Activity [4]: inactive | selectivity ratio [5]: > 9170 | selectivity ratio [6]: > 964 | IC50 (L6): > 180 µM | IC50 [7]: 207 nM | IC50 (Plasmodium falciparum): 21.7 nM

COc1cc(C(=N)N)ccc1-c1cc(-c2ccc(C(=N)N)cc2OC)on1.Cl.Cl
MSD [3]: >60 days | Activity [4]: Active

N=C(N)c1ccc(-c2cc(-c3cc(C(=N)N)ccn3)on2)nc1
selectivity ratio [5]: > 1260 | selectivity ratio [6]: > 53 | IC50 (L6): > 180 µM | IC50 [7]: 3380 nM | IC50 (Plasmodium falciparum): 142 nM

N=C(N)c1ccc(-c2cc(-c3ccc(C(=N)N)cn3)on2)nc1
selectivity ratio [5]: > 1350 | selectivity ratio [6]: > 302 | IC50 (L6): > 180 µM | IC50 [7]: 596 nM | IC50 (Plasmodium falciparum): 134 nM

CO/N=C(\N)c1ccc(-c2cc(-c3cccc(/C(N)=N/OC)c3)on2)cc1.Cl.Cl
MSD [1]: 31.25 days | Activity [2]: inactive

Cl.Cl.N=C(N)c1ccc(-c2cc(-c3ccc(C(=N)N)nc3)on2)cc1
MSD [3]: >57.25 days | selectivity ratio [5]: 1050 | selectivity ratio [6]: 643 | IC50 (L6): 1.76 µM | IC50 [7]: 2.7 nM | IC50 (Plasmodium falciparum): 1.7 nM

COc1cc(/C(N)=N/O)ccc1-c1cc(-c2ccc(/C(N)=N/O)cc2)no1.Cl.Cl
MSD [1]: 26.25 days | Activity [2]: inactive

Cl.Cl.N=C(N)c1ccc(-c2cc(-c3cc(C(=N)N)ccn3)on2)cc1
MSD [3]: 28.5 days | Activity [4]: inactive | selectivity ratio [5]: 2570 | selectivity ratio [6]: 2320 | IC50 (L6): 149 µM | IC50 [7]: 64.3 nM | IC50 (Plasmodium falciparum): 58 nM

N=C(N)c1ccc(-c2cc(-c3cc(C(=N)N)ccn3)no2)nc1
selectivity ratio [5]: > 2430 | selectivity ratio [6]: > 180 | IC50 (L6): > 180 µM | IC50 [7]: 1670 nM | IC50 (Plasmodium falciparum): 7.4 nM

CO/N=C(\N)c1cccc(-c2cc(-c3ccc(/C(N)=N/OC)cc3OC)on2)c1.Cl.Cl
MSD [1]: 7.25 days | Activity [2]: inactive

N=C(N)c1cccc(-c2cc(-c3cc(C(=N)N)ccn3)no2)c1
selectivity ratio [5]: 8700 | selectivity ratio [6]: 265 | IC50 (L6): 130 µM | IC50 [7]: 492 nM | IC50 (Plasmodium falciparum): 15 nM

C[C@@H]1CC[C@H]2[C@@H](C)C(=O)O[C@@H]3O[C@@]4(C)CC[C@@H]1[C@]32OO4 [ARTEMISININ]
IC50 (L6): > 180 µM | IC50 (Plasmodium falciparum): 4 nM

CO/N=C(\N)c1ccc(-c2cc(-c3ccc(/C(N)=N/OC)cc3)on2)cc1.Cl.Cl
MSD [1]: >42.25 days

Cl.Cl.N=C(N)c1cccc(-c2cc(-c3ccc(C(=N)N)nc3)on2)c1
MSD [3]: >41.75 days | Activity [4]: inactive | selectivity ratio [5]: 1290 | selectivity ratio [6]: 379 | IC50 (L6): 1.4 µM | IC50 [7]: 3.7 nM | IC50 (Plasmodium falciparum): 1.1 nM

Cl.Cl.N/C(=N\O)c1ccc(-c2cc(-c3cccc(/C(N)=N/O)c3)no2)cc1
MSD [1]: 20 days | Activity [2]: inactive

CO/N=C(\N)c1cccc(-c2cc(-c3ccc(/C(N)=N/OC)cc3OC)no2)c1.Cl.Cl
MSD [1]: >50 days

Cl.Cl.N=C(N)c1ccc(-c2cc(-c3cncc(C(=N)N)c3)on2)cc1
MSD [3]: >54.5 days | selectivity ratio [5]: 231 | selectivity ratio [6]: 302 | IC50 (L6): 4.37 µM | IC50 [7]: 14.4 nM | IC50 (Plasmodium falciparum): 18.9 nM

CO/N=C(\N)c1ccc(-c2cc(-c3cc(/C(N)=N/OC)ccc3OC)no2)cc1.Cl.Cl
MSD [1]: >37.25 days

Cl.Cl.Cl.N=C(N)c1cccc(-c2cc(-c3cc(C(=N)N)ccc3Cl)no2)c1
MSD [3]: 22.25 days | Activity [4]: inactive

COc1ccc(C(=N)N)cc1-c1cc(-c2ccc(C(=N)N)cc2[N+](=O)[O-])no1.Cl.Cl
MSD [3]: >60 days | Activity [4]: Active

Cl.Cl.N/C(=N\O)c1ccc(-c2cc(-c3cc(/C(N)=N/O)ccc3[N+](=O)[O-])no2)cc1
MSD [1]: 7.25 days | Activity [2]: inactive

Cl.Cl.N=C(N)c1ccc(-c2cc(-c3ccc(C(=N)N)cc3[N+](=O)[O-])on2)cc1
MSD [3]: >53.75 days

N=C(N)c1ccnc(-c2cc(-c3cc(C(=N)N)ccn3)on2)c1
selectivity ratio [5]: > 550 | selectivity ratio [6]: > 32 | IC50 (L6): > 180 µM | IC50 [7]: 5710 nM | IC50 (Plasmodium falciparum): 327 nM

COc1cc(C(=N)N)ccc1-c1cc(-c2ccc(C(=N)N)cc2)on1.Cl.Cl
MSD [3]: >60 days | Activity [4]: Active

— ChEMBL document CHEMBL3102749, “Antiprotozoal activity of dicationic 3,5-diphenylisoxazoles, their prodrugs and aza-analogues” (Bioorg Med Chem, 2014)
